Measurements taken from ChEMBL document CHEMBL1134459 (J Med Chem, 2001).
In brackets after ≈: the same amount, converted by molar mass.

Columns and labels:
[1] = Toxicity in HUVEC cell lysates.; format: cell-based, Lysate; settings: human
E-selectin [2] = molecular target: T1, E-selectin (Homo sapiens, UniProt P16581); test: Inhibition of selectin E in human endothelial cells; format: cell-based, Endothelial cell
T1 sequence (P16581 whole entry): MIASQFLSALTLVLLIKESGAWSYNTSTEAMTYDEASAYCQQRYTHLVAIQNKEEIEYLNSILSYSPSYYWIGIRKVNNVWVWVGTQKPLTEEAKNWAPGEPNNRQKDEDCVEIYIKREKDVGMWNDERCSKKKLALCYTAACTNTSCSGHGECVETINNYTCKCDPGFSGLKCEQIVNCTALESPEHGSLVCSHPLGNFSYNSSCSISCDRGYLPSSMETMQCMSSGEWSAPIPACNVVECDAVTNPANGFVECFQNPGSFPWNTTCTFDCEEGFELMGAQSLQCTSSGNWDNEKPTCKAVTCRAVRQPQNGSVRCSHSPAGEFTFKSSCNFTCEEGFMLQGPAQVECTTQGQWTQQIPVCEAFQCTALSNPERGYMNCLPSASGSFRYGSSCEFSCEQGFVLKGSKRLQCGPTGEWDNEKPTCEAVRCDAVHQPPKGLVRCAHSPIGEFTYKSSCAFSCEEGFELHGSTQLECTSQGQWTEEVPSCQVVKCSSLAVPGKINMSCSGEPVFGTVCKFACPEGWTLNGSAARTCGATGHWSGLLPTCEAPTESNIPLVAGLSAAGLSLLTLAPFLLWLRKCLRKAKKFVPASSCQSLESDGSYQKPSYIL
In short: (§1)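 Whole-cell ELISA on primary HUVECs plated at 5 × 10^4 cells/mL in EBM/2% FBS with growth supplements. Compound preincubated 24 h at 37 °C, then inducer added (TNFα at 5 ng/mL final, or IL-1β or PMA in its place) for 6 h at 37 °C. Mouse monoclonal anti-E-selectin, anti-ICAM-1 or anti-VCAM-1 was applied overnight at 4 °C, then HRP anti-mouse IgG. Detection with OPD, A490. Triplicate assays.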

[3] = molecular target: T2, Intercellular adhesion molecule 1 (Homo sapiens, UniProt P05362); test: Inhibition of intercellular adhesion molecule-1 (ICAM1) in human endothelial cells; format: cell-based, Endothelial cell; in short: as §1
T2 sequence (P05362 whole entry): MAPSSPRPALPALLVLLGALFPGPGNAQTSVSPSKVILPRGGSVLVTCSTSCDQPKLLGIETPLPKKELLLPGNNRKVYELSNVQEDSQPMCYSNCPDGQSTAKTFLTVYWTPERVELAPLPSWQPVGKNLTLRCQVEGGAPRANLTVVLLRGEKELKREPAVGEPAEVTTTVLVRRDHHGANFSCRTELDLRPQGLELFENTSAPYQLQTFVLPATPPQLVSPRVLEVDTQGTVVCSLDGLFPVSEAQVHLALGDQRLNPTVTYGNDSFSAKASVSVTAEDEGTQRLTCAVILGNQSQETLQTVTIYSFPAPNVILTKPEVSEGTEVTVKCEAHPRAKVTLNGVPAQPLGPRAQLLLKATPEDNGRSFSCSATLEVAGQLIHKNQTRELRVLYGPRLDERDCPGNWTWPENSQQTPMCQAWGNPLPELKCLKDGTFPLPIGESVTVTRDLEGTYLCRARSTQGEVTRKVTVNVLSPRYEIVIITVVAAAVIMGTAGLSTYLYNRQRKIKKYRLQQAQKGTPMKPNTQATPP

[4] = Solubility in pH 7.4 buffer.; format: physicochemical
[5] = Solubility in pH 7.4 buffer; format: physicochemical
[6] = molecular target: T2, Intercellular adhesion molecule 1; test: In vitro inhibitory potency compared to TNF-alpha induced Intercellular adhesion molecule-1 in human endothelial cells (ELISA assay); format: cell-based, Endothelial cell
In short: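 Primary HUVECs seeded at 5 × 10^4 cells/mL in EBM/2% FBS with supplements. After 24 h of compound at 37 °C, TNFα was added to 5 ng/mL final for 6 h at 37 °C. Cell-surface ICAM-1 was detected with a mouse monoclonal antibody, then HRP anti-mouse IgG and OPD, with absorbance at 490 nm. Triplicate determinations.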

[7] = molecular target: T3, Vascular cell adhesion protein 1 (Homo sapiens) (UniProt P19320); settings: Endothelial cell
T3 sequence (whole entry): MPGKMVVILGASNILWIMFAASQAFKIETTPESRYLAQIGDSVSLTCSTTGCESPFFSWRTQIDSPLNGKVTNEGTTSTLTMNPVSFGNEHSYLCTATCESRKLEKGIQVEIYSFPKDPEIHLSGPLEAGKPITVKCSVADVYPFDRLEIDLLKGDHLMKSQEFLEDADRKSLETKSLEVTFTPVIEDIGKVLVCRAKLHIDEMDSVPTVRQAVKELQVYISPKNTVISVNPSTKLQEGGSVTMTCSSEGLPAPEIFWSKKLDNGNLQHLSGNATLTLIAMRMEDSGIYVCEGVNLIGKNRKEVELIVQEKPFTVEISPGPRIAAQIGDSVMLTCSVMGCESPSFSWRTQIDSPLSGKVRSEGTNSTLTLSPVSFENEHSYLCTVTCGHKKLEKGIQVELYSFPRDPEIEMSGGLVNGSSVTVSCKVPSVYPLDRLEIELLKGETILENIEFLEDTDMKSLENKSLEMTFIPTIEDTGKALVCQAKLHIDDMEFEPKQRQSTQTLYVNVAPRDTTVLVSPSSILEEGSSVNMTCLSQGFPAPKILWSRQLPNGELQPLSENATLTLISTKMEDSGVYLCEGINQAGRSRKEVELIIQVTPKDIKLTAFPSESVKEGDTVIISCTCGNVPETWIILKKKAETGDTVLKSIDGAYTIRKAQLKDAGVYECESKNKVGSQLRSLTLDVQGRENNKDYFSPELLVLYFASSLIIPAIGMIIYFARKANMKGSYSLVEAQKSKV

E-selectin [8] = molecular target: T1, E-selectin; test: In vitro inhibitory potency compared to TNF-alpha induced Selectin E expression in human endothelial cells (ELISA assay); format: cell-based, Endothelial cell; in short: as §1
E-selectin [9] = molecular target: T1, E-selectin; test: In vitro inhibitory potency compared to IL1-beta induced Selectin E in human endothelial cells (ELISA assay); format: cell-based, Endothelial cell; in short: as §1
[10] = molecular target: T4, E-selectin (Homo sapiens) (UniProt P16581); test: In vitro inhibitory potency compared to PMA induced Selectin E expression in human endothelial cells (ELISA assay) at 1 uM; format: cell-based; settings: Endothelial cell
T4 sequence (whole entry): T1 sequence (P16581 whole entry)
In short: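 HUVEC whole-cell ELISA with PMA substituted for TNFα as inducer. Compound preincubated 24 h at 37 °C, then 6 h induction at 37 °C. E-selectin detected with mouse monoclonal antibody and HRP anti-mouse IgG, OPD development, A490. Value given as percent inhibition at a single concentration of 1 µM.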

[11] = molecular target: T2, Intercellular adhesion molecule 1; test: In vitro inhibitory potency compared to IL1-beta induced Intercellular adhesion molecule-1 in human endothelial cells (ELISA assay); format: cell-based, Endothelial cell
In short: (§2)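 Primary HUVECs seeded at 5 × 10^4 cells/mL in EBM/2% FBS with EGF, bovine brain extract and gentamicin. Compound added next day for 24 h at 37 °C, then inducer (IL-1β or PMA, level not stated) for 6 h at 37 °C. Whole-cell ELISA used mouse monoclonal anti-ICAM-1 or anti-VCAM-1, HRP donkey anti-mouse IgG and OPD, read at 490 nm. Run in triplicate.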

[12] = molecular target: T2, Intercellular adhesion molecule 1; test: In vitro inhibitory potency compared to PMA induced Intercellular adhesion molecule-1 expression in human endothelial cells (ELISA assay); format: cell-based, Endothelial cell; in short: as §2

IC50 (E-selectin [2]) [µM] | IC50 [3] [µM] | Structure (SMILES) | further results
0.013 | 0.059 | CNC(=O)c1cc2c(Oc3ccc(C(=N)NO)cc3)cncc2s1 | IC50 [1]: > 10 µM
0.87 | 0.76 | NC(=O)c1cc2c(Oc3cccc(C(F)(F)F)c3)cncc2s1 | –
0.37 | 0.58 | Cc1cc(Cl)ccc1Oc1cncc2sc(C(N)=O)cc12 | –
0.035 | 0.042 | NC(=O)c1cc2c(Oc3ccc(N)cc3)cncc2s1 | –
0.02 | 0.018 | CCOC(=O)c1ccc(Oc2cncc3sc(C(N)=O)cc23)cc1 | –
> 1 | > 1 | NC(=O)c1cc2c(Oc3ccc(C(=O)NCCN4CCOCC4)cc3)cncc2s1 | –
0.15 | 0.36 | CNC(=O)c1cc2c(Oc3ccc(-c4cncn4C)cc3)cncc2s1 | –
0.005 | 0.006 | CNC(=O)c1cc2c(Oc3ccc(-c4cccs4)cc3)cncc2s1 | –
0.043 | 0.053 | CNC(=O)c1cc2c(Oc3ccc(/C=C/C(=O)NCCN4CCOCC4)cc3)cncc2s1 | –
0.02 | 0.02 | Cc1ccc(Oc2cncc3sc(C(N)=O)cc23)cc1 | IC50 [1]: 91 µM
> 0.715 | 0.79 | NC(=O)c1cc2c(Oc3ccc(/C=C/C(=O)NCC(O)CO)cc3)cncc2s1 (stereo unspecified) | –
0.016 | 0.016 | COCc1ccc(Oc2cncc3sc(C(N)=O)cc23)cc1 | solubility [4]: 6.2 µg/mL (≈ 19.7 µM)
0.11 | 0.026 | CCOCCOCCOCC(F)(F)c1ccc(Oc2cncc3sc(C(=O)NC)cc23)cc1 | –
0.87 | 0.83 | NC(=O)c1cc2c(Oc3ccc(C(=O)N4CCOCC4)cc3)cncc2s1 | –
0.076 | 0.047 | CC(C)c1ccc(Oc2cncc3sc(C(N)=O)cc23)cc1 | IC50 [1]: 34 µM
0.005 | 0.006 | COCCOCc1ccc(Oc2cncc3sc(C(N)=O)cc23)cc1 | –
0.002 | 0.0014 | NC(=O)c1cc2c(Oc3ccc(COC4CCCCO4)cc3)cncc2s1 (stereo unspecified) | –
0.65 | 0.82 | NC(=O)c1cc2c(Oc3ccc(/C=C/C(=O)NCCN(CCO)CCO)cc3)cncc2s1 | –
0.009 | 0.025 | CNC(=O)c1cc2c(Oc3ccc(-c4ccccc4)cc3)cncc2s1 | –
0.67 | 0.68 | NC(=O)c1cc2c(Oc3ccc(C(O)CO)cc3)cncc2s1 (stereo unspecified) | solubility [4]: 15.3 µg/mL (≈ 46.3 µM)
0.028 | 0.022 | CNC(=O)c1cc2c(Oc3ccc(-c4noc(C(F)(F)F)n4)cc3)cncc2s1 | –

Further lines, the compound ahead of its results:

Structure (SMILES) | IC50 (E-selectin [2]) [µM] | IC50 [3] [µM] | further results
CCOCCOCCOCC1(c2ccc(Oc3cncc4sc(C(=O)NC)cc34)cc2)CC1 | – | – | IC50 [1]: > 10 µg/mL
NC(=O)c1cc2c(Oc3ccc(C(=O)N(C(=O)NC4CCCCC4)C4CCCCC4)cc3)cncc2s1 | 0.115 | 0.116 | –
CNC(=O)c1cc2c(Oc3ccc(/C=C/C(=O)NCCN(CCO)CCO)cc3)cncc2s1 | 0.68 | 0.6 | –
COCCOCCOCc1ccc(Oc2cncc3sc(C(N)=O)cc23)cc1 | – | – | solubility [4]: 160 µg/mL (≈ 398 µM)
CNC(=O)c1cc2c(Oc3ccc(/C=C/C(=O)NCCc4c[nH]cn4)cc3)cncc2s1 | 0.6 | 0.67 | –
CNC(=O)c1cc2c(Oc3ccc(COC)cc3)cncc2s1 | 0.013 | 0.017 | solubility [5]: 4.8 µg/mL (≈ 14.6 µM)
NC(=O)c1cc2c(Oc3cccc(Br)c3)cncc2s1 | 0.08 | 0.11 | –
CNC(=O)c1cc2c(Oc3ccc(-c4nn[nH]n4)cc3)cncc2s1 | > 1 | > 1 | –
CCOC(=O)c1cccc(Oc2cncc3sc(C(N)=O)cc23)c1 | 0.63 | 0.68 | –
CNC(=O)c1cc2c(Oc3ccc(/C=C/C(=O)NCC(O)CO)cc3)cncc2s1 (stereo unspecified) | 0.83 | 0.58 | –
CNC(=O)c1cc2c(Oc3ccc(COCCOC)cc3)cncc2s1 | 0.007 | 0.008 | solubility [4]: 25.7 µg/mL (≈ 69 µM)
NC(=O)c1cc2c(Oc3ccc(I)cc3)cncc2s1 | 0.006 | 0.004 | –
NC(=O)c1cc2c(Oc3ccc(Cl)c(F)c3)cncc2s1 | 0.008 | 0.01 | –
NC(=O)c1cc2c(Oc3ccc(CO)cc3)cncc2s1 | – | – | solubility [5]: 6.9 µg/mL (≈ 23 µM)
CNC(=O)c1cc2c(Oc3ccc(Cl)cc3)cncc2s1 | 0.008 | 0.017 | IC50 [6]: 0.015 µM; Inhibition at 1uM [7]: 49%; IC50 (E-selectin [8]): 0.02 µM; IC50 (E-selectin [9]): 0.025 µM; inhibition [10]: 43%; IC50 [11]: 0.01 µM; IC50 [12]: 0.015 µM
CNC(=O)c1cc2c(Oc3ccc(N4CCOCC4)cc3)cncc2s1 | 0.035 | 0.079 | –
CNC(=O)c1cc2c(Oc3ccc(-n4ccnc4)cc3)cncc2s1 | 0.002 | 0.006 | IC50 [1]: > 10 µM
NC(=O)c1cc2c(Oc3ccc(Cl)cc3Br)cncc2s1 | 0.11 | 0.3 | –
CNC(=O)c1cc2c(Oc3ccc(C(=O)NCCN4CCOCC4)cc3)cncc2s1 | 0.77 | 0.73 | –
NC(=O)c1cc2c(Oc3ccc(/C=C/C(=O)NCCN4CCOCC4)cc3)cncc2s1 | 0.034 | 0.032 | –
CNC(=O)c1cc2c(Oc3ccc(-n4cncn4)cc3)cncc2s1 | 0.18 | 0.16 | –
